Test results as given in ChEMBL document CHEMBL1130410, “19-nor-10-azasteroids: a novel class of inhibitors for human steroid 5alpha-reductases 1 and 2” (J Med Chem, 1997).
Several values for one entry are separate records, joined by “and”; a condition that tells them apart may be missing. Equal entries are not always repeated.

Assays:
[1] = target: T1, 3-oxo-5-alpha-steroid 4-dehydrogenase 2 (Homo sapiens, UniProt P31213); test: Inhibitory activity against 5-alpha Reductase-2 on human prostate homogenates from surgically derived benign hyperplastic tissue in experiment 1; type: tissue-based, Prostate gland
T1 sequence (P31213 whole entry): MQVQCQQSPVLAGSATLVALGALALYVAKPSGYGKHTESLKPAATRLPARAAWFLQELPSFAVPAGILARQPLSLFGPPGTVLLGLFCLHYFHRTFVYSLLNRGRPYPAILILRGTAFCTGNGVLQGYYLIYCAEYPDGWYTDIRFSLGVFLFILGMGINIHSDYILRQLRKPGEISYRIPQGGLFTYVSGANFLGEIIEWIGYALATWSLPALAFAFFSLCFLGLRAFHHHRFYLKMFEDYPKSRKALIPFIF
In short: (§1)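 Benign hyperplastic human prostate tissue, stored at -80 °C, was homogenized near 0 °C in 50 mM TRIS pH 7.4 with salts, nicotinamide and sucrose, spun at 200g, and the combined supernatants were used. Homogenate (0.1 mg protein) was incubated with 30 nM testosterone (9% [3H]) and 0.3 mM NADPH for 30 min at 37 °C, with the inhibitor added alongside the substrate. Inhibitor range was 10⁻¹⁰–10⁻⁵ M. DHT conversion was read by TLC and scintillation, in duplicate.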

[2] = target: T1, 3-oxo-5-alpha-steroid 4-dehydrogenase 2; test: TInhibitory activity against 5-alpha Reductase-2 on human prostate homogenates from surgically derived benign hyperplastic tissue in experiment 2; type: tissue-based, Prostate gland; in short: as §1
[3] = target: T1, 3-oxo-5-alpha-steroid 4-dehydrogenase 2; test: Tested against 5 alpha R-2 on human prostate homogenate from surgically derived benign hyperplastic tissue in experiment 3; type: tissue-based, Prostate gland; in short: as §1
[4] = target: T1, 3-oxo-5-alpha-steroid 4-dehydrogenase 2; test: Tested against 5 alpha R-2 on human prostate homogenate from surgically derived benign hyperplastic tissue in experiment 1; type: tissue-based, Prostate gland; in short: as §1
[5] = target: T1, 3-oxo-5-alpha-steroid 4-dehydrogenase 2; test: Inhibition against 5 alpha R-2 in human prostate homogenate compared with finasteride in experiment 1; type: tissue-based, Prostate gland; in short: as §1
[6] = target: T2, 3-oxo-5-alpha-steroid 4-dehydrogenase 1 (Homo sapiens, UniProt P18405); test: (§2) Inhibitory activity against human 5-alpha Reductase-1 expressed in DU-145 cells; type: cell-based
T2 sequence (P18405 whole entry): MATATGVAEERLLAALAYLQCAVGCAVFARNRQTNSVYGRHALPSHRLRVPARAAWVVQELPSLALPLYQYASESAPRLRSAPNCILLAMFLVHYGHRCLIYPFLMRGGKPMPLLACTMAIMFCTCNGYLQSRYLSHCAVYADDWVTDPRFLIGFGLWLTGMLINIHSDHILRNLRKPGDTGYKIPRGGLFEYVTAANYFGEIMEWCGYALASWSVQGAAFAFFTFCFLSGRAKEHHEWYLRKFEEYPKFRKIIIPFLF
In short: (§3)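 DU-145 cells (passage 60–90) were plated at 100 000 cells/well and left to adhere for 24 h. Inhibitors were prepared in ethanol, diluted in phenol-red-free MEM and tested at five doses, 10⁻⁹–10⁻⁵ M, with 5 nM [3H]androstenedione. After 6 h at 37 °C in 5% CO2, the medium was extracted with ethyl acetate and analysed by TLC and scintillation.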

[7] = target: T1, 3-oxo-5-alpha-steroid 4-dehydrogenase 2; test: Tested against 5 alpha R-2 on human prostate homogenate from surgically derived benign hyperplastic tissue in experiment 2; type: tissue-based, Prostate gland; in short: as §1
[8] = target: T1, 3-oxo-5-alpha-steroid 4-dehydrogenase 2; test: Inhibition against 5 alpha R-2 in human prostate homogenate compared with finasteride in experiment 3; type: tissue-based, Prostate gland; in short: as §1
[9] = target: T1, 3-oxo-5-alpha-steroid 4-dehydrogenase 2; test: Inhibition against 5 alpha R-2 in human prostate homogenate compared with finasteride in experiment 2; type: tissue-based, Prostate gland; in short: as §1
[10] = target: T1, 3-oxo-5-alpha-steroid 4-dehydrogenase 2; test: Inhibitory activity against 5-alpha Reductase-2 on human prostate homogenates from surgically derived benign hyperplastic tissue; type: tissue-based, Prostate gland; in short: as §1
[11] = target: T1, 3-oxo-5-alpha-steroid 4-dehydrogenase 2; test: Inhibition against 5 alpha R-2 in human prostate homogenate relative to finasteride; type: tissue-based, Prostate gland
[12] = target: 3-oxo-5-alpha-steroid 4-dehydrogenase 1 (Homo sapiens, UniProt P18405); test: as §2; type: cell-based; in short: as §3; remark: listed apart in the source

| Compound | IC50 [6] | IC50 [11] | IC50 [10] | also measured |
| --- | --- | --- | --- | --- |
| C[C@]12CC[C@H]3[C@@H](CCC4CC(=O)C=CN43)[C@@H]1CCC2=O (some centres not stated) |  | 2.4 nM | 46000 nM |  |
| C[C@]12CC[C@H]3[C@@H](CC[C@H]4CC(=O)CCN43)[C@@H]1CCC2=O | > 100000 nM | 2.9 nM | > 100000 nM |  |
| C=CC(=O)/C=C1/CCC2=C(CC[C@]3(C)C(=O)CC[C@@H]23)N1.C=CC(=O)/C=C1/CCC2C(=CC[C@]3(C)C(=O)CC[C@@H]23)N1 (some centres not stated) |  | 6.1 nM | > 100000 nM |  |
| C[C@]12CC[C@H]3[C@@H](CCC4=CC(=O)CCN43)[C@@H]1CC[C@@H]2O | 409 nM | 2.7 nM | 4200 nM |  |
| C[C@]12CC[C@H]3[C@@H](CCC4=CC(=O)CCN43)[C@@H]1CCC2=O | 299 nM | 3.5 nM | 4400 nM |  |
| CC(C)(C)NC(=O)[C@H]1CC[C@H]2[C@@H]3CCC4=CC(=O)CCN4[C@H]3CC[C@]12C | 1130 nM | 5.5 nM | 460 nM |  |
| C[C@]12CC=C3C4=C(CCC3[C@@H]1CCC2=O)NCCC4=O.C[C@]12CCC3=C(CCC4=C3C(=O)CCN4)[C@@H]1CCC2=O (stereo in doubt; 27b) |  | 3.8 nM |  |  |
| C[C@]12CC=C3C4=C(CCC3[C@@H]1CCC2=O)NCCC4=O.C[C@]12CCC3=C(CCC4=C3C(=O)CCN4)[C@@H]1CCC2=O (stereo in doubt; 27c) | > 100000 nM | 6.1 nM | > 100000 nM |  |
| CC(C)(C)NC(=O)[C@H]1CC[C@H]2[C@@H]3CC[C@H]4NC(=O)C=C[C@]4(C)[C@H]3CC[C@]12C [FINASTERIDE] |  |  | 3 nM | IC50 [12]: 42 nM |

Now from value to compound, other results behind:

| IC50 [6] | IC50 [11] | Compound | IC50 [10] | also measured |
| --- | --- | --- | --- | --- |
| 127 nM |  | CC(C)(C)NC(=O)[C@H]1CC[C@H]2C3=C(CC[C@]12C)N1CCC(=O)C=C1CC3.CC(C)(C)NC(=O)[C@H]1CC[C@H]2C3CCC4=CC(=O)CCN4C3=CC[C@]12C (some centres not stated) |  | IC50 [1]: 37 nM; IC50 [2]: 122 nM; IC50 [3]: 150 nM; IC50 [4]: 10.2 nM; IC50 [5]: 2.2 nM and 3.4 nM; IC50 [7]: 7.3 nM; IC50 [8]: 4.3 nM; IC50 [9]: 5.7 nM and 3.1 nM |
|  | 3 nM | C[C@]12CC=C3[C@@H](CCC4=CC(=O)CCN43)C1CC[C@@H]2O.C[C@]12CCC3=C(CCC4=CC(=O)CCN43)C1CC[C@@H]2O (some centres not stated) | 2900 nM |  |
|  | 3.4 nM | C[C@]12CC=C3[C@@H](CCC4=CC(=O)CCN43)C1CCC2=O.C[C@]12CCC3=C(CCC4=CC(=O)CCN43)C1CCC2=O (stereo in doubt; 4a) |  |  |
| 263 nM | 4.1 nM | C[C@]12CC=C3[C@@H](CCC4=CC(=O)CCN43)C1CCC2=O.C[C@]12CCC3=C(CCC4=CC(=O)CCN43)C1CCC2=O (stereo in doubt; 4a:4b(5:1)) | 4600 nM |  |
